pIC50: −log10 of the molar value.
What was measured:
HL-60 [1] = assay: Growth inhibition of human HL60 cells after 48 hrs by MTT assay; assay type: functional, cell-based; details: HL-60, 48 h
Summary of the method: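 HL-60 human promyelocytic leukemia cells; proliferation inhibition of the cells measured and reported as IC50; values are mean ± SE of at least three independent experiments.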

HL-60 [2] = assay: Growth inhibition of human HL60 cells at 0.63 uM after 48 hrs by MTT assay relative to control; assay type: functional; details: HL-60, 48 h, read-out: GI
HL-60 [3] = assay: Growth inhibition of human HL60 cells at 2.5 uM after 48 hrs by MTT assay relative to control; assay type: functional; details: HL-60, 48 h, read-out: GI
HL-60 [4] = assay: Growth inhibition of human HL60 cells at 5 uM after 48 hrs by MTT assay relative to control; assay type: functional; details: HL-60, 48 h, read-out: GI
HL-60 [5] = assay: Growth inhibition of human HL60 cells at 40 uM after 48 hrs by MTT assay relative to control; assay type: functional; details: HL-60, 48 h, read-out: GI
HL-60 [6] = assay: Induction of apoptosis in human HL60 cells assessed as live cells at 2 uM after 24 hrs by Annexin V-PE/7AAD staining based flow cytometry (reference value: 90.9%); assay type: functional
HL-60 [7] = assay: Growth inhibition of human HL60 cells at 20 uM after 48 hrs by MTT assay relative to control; assay type: functional; details: HL-60, 48 h, read-out: GI
HL-60 [8] = assay: Growth inhibition of human HL60 cells at 1.25 uM after 48 hrs by MTT assay relative to control; assay type: functional; details: HL-60, 48 h, read-out: GI
HL-60 [9] = assay: Growth inhibition of human HL60 cells at 10 uM after 48 hrs by MTT assay relative to control; assay type: functional; details: HL-60, 48 h, read-out: GI
HL-60 [10] = assay: Induction of apoptosis in human HL60 cells assessed as early apoptotic cells at 2 uM after 24 hrs by Annexin V-PE/7AAD staining based flow cytometry (reference value: 4.42%); assay type: functional
HL-60 [11] = assay: Induction of apoptosis in human HL60 cells assessed as late apoptotic cells at 2 uM after 24 hrs by Annexin V-PE/7AAD staining based flow cytometry (reference value: 3.64%); assay type: functional
HL-60 [12] = assay: Induction of apoptosis in human HL60 cells assessed as necrotic cells at 2 uM after 24 hrs by Annexin V-PE/7AAD staining based flow cytometry (reference value: 1.08%); assay type: functional
[13] = Stability of the compound in DMSO/deionized water post nanoparticle formation after 3 weeks; assay type: physicochemical; details: 504 h

**Q.** With `C[C@H]1[C@H](C)CC[C@]2(C(=O)N3CCNCC3)CC[C@]3(C)C(=CC[C@@H]4[C@@]5(C)Cc6cn[nH]c6C(C)(C)[C@@H]5CC[C@]43C)[C@H]12` as the compound, how does the pIC50 (HL-60 [1]) read?
**A.** 6.04

**Q.** And the inhibition of growth at 0.63 µM (HL-60 [2])?
**A.** 14.7%

**Q.** What about the inhibition of growth at 2.5 µM (HL-60 [3]) of the same compound?
**A.** 86%

**Q.** What about the inhibition of growth at 5 µM (HL-60 [4]) of the same compound?
**A.** 91.6%

**Q.** And the inhibition of growth at 40 µM (HL-60 [5])?
**A.** 94%

**Q.** And the Activity (HL-60 [6])?
**A.** 76.5%

**Q.** What about the inhibition of growth at 20 µM (HL-60 [7]) of the same compound?
**A.** 93.5%

**Q.** What about the inhibition of growth at 1.25 µM (HL-60 [8]) of the same compound?
**A.** 66.4%

**Q.** What about the inhibition of growth at 10 µM (HL-60 [9]) of the same compound?
**A.** 95%

**Q.** What about the Activity (HL-60 [10]) of the same compound?
**A.** 19.1%

**Q.** What about the Activity (HL-60 [11]) of the same compound?
**A.** 3.89%

**Q.** What about the Activity (HL-60 [12]) of the same compound?
**A.** 0.439%

**Q.** And the Stability [13]?
**A.** Stable
